Each structure is given as a SMILES string.

In general, inhibition refers to the drop in the measured response relative to a control, in per cent. A word on the IC50: it is the concentration needed to halve the response being measured.

The target in series [1] is Ephrin type-A receptor 2 (Homo sapiens, UniProt P29317). The experiment in a line: Inhibition of EphA2 in human HeLa cells lysate at 50 uM pre incubated for 15 mins followed by ATP acyl phosphate probe addition and measured after 10 mins by LC-MS/MS analysis relative to control. It is filed as subcellular. Conditions: time 25.0 min.
Series [2] in a line: Toxicity in C57Bl/6 mouse assessed as effect on creatinine level at 50 mg/kg, ip for 14 days (reference value: < 0.2 mg/dl). Conditions: in vivo, 336 h, time 14 day. It is filed as organism-based.
In series [3] the target is Ribosomal protein S6 kinase alpha-1 (Homo sapiens, UniProt Q15418). The experiment in a line: Inhibition of RSK1 domain 2 K2 site in human HeLa cells lysate at 2 uM pre incubated for 15 mins followed by ADP acyl phosphate probe addition and measured after 10 mins by LC-MS/MS analysis relative to control. It is filed as subcellular. Conditions: time 25.0 min.
The target in series [4] is T1, Serine/threonine-protein kinase Chk1 (Homo sapiens) (UniProt O14757).
T1 sequence (whole entry): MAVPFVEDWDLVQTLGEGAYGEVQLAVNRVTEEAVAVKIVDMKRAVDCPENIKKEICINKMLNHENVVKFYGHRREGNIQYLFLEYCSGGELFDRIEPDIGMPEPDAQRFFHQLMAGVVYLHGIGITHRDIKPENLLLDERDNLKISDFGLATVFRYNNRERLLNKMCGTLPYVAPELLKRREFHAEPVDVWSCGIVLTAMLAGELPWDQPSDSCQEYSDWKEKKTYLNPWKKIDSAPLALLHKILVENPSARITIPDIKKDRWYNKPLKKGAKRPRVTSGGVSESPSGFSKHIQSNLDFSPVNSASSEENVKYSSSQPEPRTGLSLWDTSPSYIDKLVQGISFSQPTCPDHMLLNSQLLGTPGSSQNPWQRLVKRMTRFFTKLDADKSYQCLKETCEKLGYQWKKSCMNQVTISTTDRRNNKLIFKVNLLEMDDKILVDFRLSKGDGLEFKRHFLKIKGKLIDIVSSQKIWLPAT
The experiment in a line: Inhibition of CHK1 in human HeLa cells lysate at 50 uM pre incubated for 15 mins followed by ATP acyl phosphate probe addition and measured after 10 mins by LC-MS/MS analysis relative to control. The format is subcellular. The conditions noted are these: time 25.0 min.

For series [5], the target named is T2, Phosphatidylinositol 5-phosphate 4-kinase type-2 alpha (Homo sapiens, UniProt P48426).
T2 sequence (P48426 whole entry): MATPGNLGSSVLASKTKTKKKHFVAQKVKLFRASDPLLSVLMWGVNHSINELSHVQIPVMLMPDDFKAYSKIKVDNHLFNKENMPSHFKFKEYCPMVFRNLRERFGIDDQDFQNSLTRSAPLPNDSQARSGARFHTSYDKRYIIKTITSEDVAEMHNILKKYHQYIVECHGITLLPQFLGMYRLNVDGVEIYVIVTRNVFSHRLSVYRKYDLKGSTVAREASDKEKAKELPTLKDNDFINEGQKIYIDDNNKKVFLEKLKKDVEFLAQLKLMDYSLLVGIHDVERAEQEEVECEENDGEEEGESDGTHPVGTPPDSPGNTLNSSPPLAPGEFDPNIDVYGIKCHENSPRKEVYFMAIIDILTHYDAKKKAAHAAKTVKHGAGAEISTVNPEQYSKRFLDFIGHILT
The experiment in a line: Inhibition of PIP5K2A LIP1 labeling site in human HeLa cells lysate pre incubated for 15 mins followed by ATP acyl phosphate probe addition and measured after 10 mins by LC-MS/MS analysis. The format is subcellular.

Series [6] addresses T3, Mixed lineage kinase domain-like protein (Homo sapiens) (UniProt Q8NB16).
T3 sequence (whole entry): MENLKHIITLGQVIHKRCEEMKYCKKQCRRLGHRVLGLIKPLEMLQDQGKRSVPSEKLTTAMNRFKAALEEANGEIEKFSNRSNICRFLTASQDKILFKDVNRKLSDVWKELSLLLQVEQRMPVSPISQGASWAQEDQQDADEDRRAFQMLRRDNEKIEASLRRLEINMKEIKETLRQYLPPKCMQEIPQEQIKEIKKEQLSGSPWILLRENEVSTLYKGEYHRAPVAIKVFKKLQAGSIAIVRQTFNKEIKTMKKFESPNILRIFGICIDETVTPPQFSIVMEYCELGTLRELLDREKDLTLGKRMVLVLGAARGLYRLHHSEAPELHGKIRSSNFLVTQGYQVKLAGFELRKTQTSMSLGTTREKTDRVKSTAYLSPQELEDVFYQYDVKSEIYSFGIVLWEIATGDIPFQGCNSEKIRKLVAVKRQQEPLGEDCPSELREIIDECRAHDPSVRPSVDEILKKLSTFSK
The experiment in a line: Inhibition of MLKL in human HeLa cells lysate at 10 uM pre incubated for 15 mins followed by ATP acyl phosphate probe addition and measured after 10 mins by LC-MS/MS analysis relative to control. Conditions: time 25.0 min. The format is subcellular.

The target in series [7] is Tyrosine-protein kinase receptor UFO (Homo sapiens) (UniProt P30530). The experiment in a line: Inhibition of AXL in human HeLa cells lysate at 2 uM pre incubated for 15 mins followed by ADP acyl phosphate probe addition and measured after 10 mins by LC-MS/MS analysis relative to control. Conditions: time 25.0 min. It is filed as subcellular. The procedure, abridged: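 KiNativ-type profiling in HeLa lysate (5 mg/mL total protein). Lysate preincubated 15 min with inhibitor at 50, 10, 2, 0.8 or 0 μM, then ATP or ADP acylphosphate probe added (5 μM final) for 10 min. Reaction stopped with urea and analysed by targeted MS, using up to four fragment ions per kinase peptide-probe conjugate. % inhibition calculated against untreated lysate. Duplicate reactions.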

In series [8] the target is Tyrosine-protein kinase JAK1 (Homo sapiens, UniProt P23458). The experiment in a line: Inhibition of JAK1 domain 2 in human HeLa cells lysate pre incubated for 15 mins followed by ADP acyl phosphate probe addition and measured after 10 mins by LC-MS/MS analysis. The format is subcellular.
For series [9], the target named is T4, EKC/KEOPS complex subunit TP53RK (Homo sapiens) (UniProt Q96S44).
T4 sequence (whole entry): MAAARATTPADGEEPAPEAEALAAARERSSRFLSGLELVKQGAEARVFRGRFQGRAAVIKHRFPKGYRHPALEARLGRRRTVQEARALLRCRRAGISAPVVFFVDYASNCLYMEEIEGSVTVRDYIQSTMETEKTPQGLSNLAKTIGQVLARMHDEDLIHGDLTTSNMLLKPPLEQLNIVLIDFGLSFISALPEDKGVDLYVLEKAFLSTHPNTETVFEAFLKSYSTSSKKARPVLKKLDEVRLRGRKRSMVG
The experiment in a line: Inhibition of PRPK in human HeLa cells lysate at 10 uM pre incubated for 15 mins followed by ATP acyl phosphate probe addition and measured after 10 mins by LC-MS/MS analysis relative to control. The format is subcellular. Conditions: time 25.0 min.

Series [10] deals with AMPK alpha1/alpha2 (Homo sapiens, UniProt P54646+Q13131). The experiment in a line: Inhibition of AMPKalpha1/2 in human HeLa cells lysate pre incubated for 15 mins followed by ATP acyl phosphate probe addition and measured after 10 mins by LC-MS/MS analysis. It is filed as subcellular. In short, it runs like this: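 HeLa cell lysates (5 mg/mL total protein) were preincubated with inhibitor at 0, 0.8, 2, 10 or 50 μM for 15 min. ATP or ADP acylphosphate probe was then added (5 μM final) for 10 min, and reactions were stopped with urea. Up to four fragment ions per kinase probe-peptide were quantified by targeted MS. % inhibition was taken relative to untreated lysate. Run in duplicate.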
Chain of AMPK alpha1/alpha2 (P54646 whole entry, the tested form may be a part): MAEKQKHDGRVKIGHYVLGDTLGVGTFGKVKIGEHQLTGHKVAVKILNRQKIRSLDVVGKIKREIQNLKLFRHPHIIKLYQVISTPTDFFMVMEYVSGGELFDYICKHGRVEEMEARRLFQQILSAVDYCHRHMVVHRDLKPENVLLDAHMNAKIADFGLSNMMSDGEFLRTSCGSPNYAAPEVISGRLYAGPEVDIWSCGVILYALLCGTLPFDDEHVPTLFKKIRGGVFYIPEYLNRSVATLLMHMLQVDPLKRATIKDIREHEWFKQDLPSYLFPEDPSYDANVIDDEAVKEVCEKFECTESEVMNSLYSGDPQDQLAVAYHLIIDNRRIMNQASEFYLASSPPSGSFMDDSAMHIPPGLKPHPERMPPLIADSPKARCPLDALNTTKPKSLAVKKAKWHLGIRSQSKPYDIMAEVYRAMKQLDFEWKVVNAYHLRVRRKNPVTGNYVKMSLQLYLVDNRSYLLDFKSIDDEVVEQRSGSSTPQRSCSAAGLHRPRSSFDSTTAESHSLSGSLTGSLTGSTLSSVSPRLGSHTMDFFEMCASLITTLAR
Chain of AMPK alpha1/alpha2 (Q13131 whole entry, the tested form may be a part): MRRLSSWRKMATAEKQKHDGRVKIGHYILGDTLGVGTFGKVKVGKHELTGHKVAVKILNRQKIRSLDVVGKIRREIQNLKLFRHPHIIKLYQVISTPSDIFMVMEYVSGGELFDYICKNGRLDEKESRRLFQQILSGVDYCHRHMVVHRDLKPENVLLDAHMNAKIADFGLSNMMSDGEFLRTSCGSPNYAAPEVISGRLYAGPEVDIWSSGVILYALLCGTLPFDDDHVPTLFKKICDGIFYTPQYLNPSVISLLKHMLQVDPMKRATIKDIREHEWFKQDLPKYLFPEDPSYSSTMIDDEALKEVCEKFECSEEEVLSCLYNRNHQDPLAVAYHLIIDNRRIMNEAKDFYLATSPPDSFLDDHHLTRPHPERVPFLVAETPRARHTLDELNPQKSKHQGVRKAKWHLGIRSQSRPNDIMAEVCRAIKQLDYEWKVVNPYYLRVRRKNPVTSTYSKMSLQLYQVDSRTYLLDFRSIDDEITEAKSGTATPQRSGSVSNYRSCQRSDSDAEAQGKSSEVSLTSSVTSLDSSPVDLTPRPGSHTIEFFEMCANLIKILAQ

Chain of Ribosomal protein S6 kinase alpha-1 (Q15418 whole entry, the tested form may be a part): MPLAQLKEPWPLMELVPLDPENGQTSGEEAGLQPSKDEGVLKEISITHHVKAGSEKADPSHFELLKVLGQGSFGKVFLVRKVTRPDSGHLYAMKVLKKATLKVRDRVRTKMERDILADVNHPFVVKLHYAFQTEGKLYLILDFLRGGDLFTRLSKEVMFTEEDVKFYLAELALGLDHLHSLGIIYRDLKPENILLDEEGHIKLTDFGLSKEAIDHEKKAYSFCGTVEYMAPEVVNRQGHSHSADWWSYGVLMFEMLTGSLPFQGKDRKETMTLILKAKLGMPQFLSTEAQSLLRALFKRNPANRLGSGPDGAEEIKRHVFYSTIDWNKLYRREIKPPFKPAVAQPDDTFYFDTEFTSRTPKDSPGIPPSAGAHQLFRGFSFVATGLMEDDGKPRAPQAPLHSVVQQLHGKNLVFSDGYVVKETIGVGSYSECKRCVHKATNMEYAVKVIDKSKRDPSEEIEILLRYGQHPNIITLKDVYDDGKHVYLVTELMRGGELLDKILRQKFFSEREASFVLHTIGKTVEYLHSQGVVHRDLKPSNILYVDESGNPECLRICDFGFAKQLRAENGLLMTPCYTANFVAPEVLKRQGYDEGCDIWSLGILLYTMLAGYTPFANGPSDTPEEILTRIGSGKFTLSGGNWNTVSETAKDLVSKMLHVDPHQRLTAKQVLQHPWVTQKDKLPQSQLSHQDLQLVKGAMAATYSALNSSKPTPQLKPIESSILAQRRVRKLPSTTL
Chain of Ephrin type-A receptor 2 (P29317 whole entry): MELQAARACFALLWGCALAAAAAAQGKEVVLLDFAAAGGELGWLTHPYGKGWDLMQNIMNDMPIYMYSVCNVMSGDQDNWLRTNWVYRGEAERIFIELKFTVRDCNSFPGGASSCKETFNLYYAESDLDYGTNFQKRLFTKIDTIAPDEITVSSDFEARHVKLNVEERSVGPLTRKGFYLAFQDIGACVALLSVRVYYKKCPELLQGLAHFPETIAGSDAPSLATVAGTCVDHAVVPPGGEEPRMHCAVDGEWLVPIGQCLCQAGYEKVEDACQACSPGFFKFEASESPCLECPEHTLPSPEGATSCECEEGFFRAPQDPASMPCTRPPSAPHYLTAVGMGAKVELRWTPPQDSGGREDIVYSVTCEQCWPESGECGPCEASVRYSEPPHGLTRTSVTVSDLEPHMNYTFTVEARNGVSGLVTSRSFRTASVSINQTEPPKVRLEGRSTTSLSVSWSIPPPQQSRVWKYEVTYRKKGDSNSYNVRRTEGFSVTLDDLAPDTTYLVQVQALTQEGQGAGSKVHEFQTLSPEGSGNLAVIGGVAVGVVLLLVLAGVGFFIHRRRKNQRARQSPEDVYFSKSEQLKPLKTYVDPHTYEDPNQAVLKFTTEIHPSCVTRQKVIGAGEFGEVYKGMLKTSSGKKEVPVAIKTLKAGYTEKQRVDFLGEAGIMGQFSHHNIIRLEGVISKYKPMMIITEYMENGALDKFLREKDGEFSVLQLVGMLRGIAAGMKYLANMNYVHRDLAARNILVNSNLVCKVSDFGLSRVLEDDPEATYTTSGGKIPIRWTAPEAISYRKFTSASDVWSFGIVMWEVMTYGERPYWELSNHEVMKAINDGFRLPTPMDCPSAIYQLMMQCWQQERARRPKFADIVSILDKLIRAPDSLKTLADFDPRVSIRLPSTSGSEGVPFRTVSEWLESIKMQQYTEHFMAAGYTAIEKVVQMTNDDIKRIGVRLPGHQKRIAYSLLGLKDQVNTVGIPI
Chain of Tyrosine-protein kinase receptor UFO (Homo sapiens) (P30530 whole entry, the tested form may be a part): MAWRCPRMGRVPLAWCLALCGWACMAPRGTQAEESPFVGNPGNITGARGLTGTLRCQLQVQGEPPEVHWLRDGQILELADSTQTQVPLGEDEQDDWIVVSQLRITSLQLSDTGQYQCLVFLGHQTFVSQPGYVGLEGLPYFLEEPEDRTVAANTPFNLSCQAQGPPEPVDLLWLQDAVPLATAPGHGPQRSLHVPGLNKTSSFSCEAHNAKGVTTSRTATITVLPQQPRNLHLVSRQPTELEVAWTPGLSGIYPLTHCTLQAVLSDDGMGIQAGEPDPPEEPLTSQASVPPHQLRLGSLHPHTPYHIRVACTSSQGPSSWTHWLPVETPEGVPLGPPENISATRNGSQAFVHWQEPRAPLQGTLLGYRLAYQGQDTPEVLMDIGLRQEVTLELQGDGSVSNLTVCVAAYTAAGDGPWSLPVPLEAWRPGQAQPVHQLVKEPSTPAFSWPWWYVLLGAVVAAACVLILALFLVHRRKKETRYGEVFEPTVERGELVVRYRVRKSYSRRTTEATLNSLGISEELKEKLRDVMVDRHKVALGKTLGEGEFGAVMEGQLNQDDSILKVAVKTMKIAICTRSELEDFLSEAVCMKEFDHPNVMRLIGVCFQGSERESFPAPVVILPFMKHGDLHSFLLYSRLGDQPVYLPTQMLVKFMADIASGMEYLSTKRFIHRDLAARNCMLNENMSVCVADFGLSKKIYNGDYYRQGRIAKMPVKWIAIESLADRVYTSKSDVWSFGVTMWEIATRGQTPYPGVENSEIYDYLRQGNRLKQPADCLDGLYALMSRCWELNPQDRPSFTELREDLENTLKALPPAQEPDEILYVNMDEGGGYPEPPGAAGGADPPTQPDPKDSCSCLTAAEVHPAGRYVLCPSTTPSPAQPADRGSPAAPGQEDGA
Chain of Tyrosine-protein kinase JAK1 (P23458 whole entry, the tested form may be a part): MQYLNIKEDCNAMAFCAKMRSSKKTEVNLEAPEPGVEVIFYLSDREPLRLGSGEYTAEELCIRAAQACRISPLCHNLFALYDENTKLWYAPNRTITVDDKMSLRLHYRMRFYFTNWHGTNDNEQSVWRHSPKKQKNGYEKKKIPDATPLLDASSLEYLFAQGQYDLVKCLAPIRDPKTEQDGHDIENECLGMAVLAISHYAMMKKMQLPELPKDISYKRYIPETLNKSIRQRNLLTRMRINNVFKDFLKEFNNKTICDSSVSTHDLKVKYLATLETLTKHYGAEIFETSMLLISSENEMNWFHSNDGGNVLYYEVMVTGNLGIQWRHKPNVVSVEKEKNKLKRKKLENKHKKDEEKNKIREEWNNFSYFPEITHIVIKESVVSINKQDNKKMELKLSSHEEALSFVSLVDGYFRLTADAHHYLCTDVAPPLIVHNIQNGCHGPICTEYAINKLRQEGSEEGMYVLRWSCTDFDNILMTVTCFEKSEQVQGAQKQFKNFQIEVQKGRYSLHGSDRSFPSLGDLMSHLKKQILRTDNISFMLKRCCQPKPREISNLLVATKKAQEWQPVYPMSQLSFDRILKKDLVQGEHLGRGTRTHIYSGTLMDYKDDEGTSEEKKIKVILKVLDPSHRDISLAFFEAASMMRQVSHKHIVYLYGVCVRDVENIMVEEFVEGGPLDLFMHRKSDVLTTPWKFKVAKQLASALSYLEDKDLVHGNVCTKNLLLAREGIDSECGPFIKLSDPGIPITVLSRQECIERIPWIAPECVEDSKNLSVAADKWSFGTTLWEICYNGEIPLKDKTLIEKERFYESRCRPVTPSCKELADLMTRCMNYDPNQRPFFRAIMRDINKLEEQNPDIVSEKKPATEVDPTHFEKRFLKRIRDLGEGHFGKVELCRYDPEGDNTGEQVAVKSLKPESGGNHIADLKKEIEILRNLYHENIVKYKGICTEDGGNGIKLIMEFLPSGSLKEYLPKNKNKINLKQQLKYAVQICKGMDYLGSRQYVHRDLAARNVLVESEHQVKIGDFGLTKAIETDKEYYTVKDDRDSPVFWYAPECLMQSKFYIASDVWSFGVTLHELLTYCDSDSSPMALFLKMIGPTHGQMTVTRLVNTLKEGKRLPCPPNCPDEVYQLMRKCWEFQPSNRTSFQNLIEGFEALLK

Consider `CCOc1cc(N2CCC(O)CC2)ccc1Nc1ncc2c(n1)N(C)c1ccccc1C(=O)N2C`, for which the inhibition in series [1] is -7.8%; in series [3], -6.4%; in series [4] it was -0.4%; in [6] it was -9.8%; in series [7] it was 13.1%; in series [9], -9.7%. In series [2], the Activity was less than 0.2 mg/dL. Further, the IC50 in series [5], in series [8] and in series [10] was more than 50 µM throughout.

These data come from ChEMBL document CHEMBL5661979, “Pharmacological inhibition of BMK1 suppresses tumor growth through promyelocytic leukemia protein” (Cancer Cell, 2010).
